Assay results reported in ChEMBL document CHEMBL3862014, “Synthesis and anti-inflammatory activity of paeonol analogues in the murine model of complete Freund's adjuvant induced arthritis” (Bioorg Med Chem Lett, 2016).
pIC50: −log10 of the molar value. Active and inactive are the calls of the source. The calls are words filed in the database; no cut-off is given here.

Assays:
[1] = Antioxidant activity assessed as ABTS radical scavenging activity after 6 mins by spectrophotometric analysis; type: functional
How it was run: (§1)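 In vitro radical scavenging was reported as IC50 (mM) alongside a positive control. Data are mean ± s, n = 6, with experiments run in triplicate.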

[2] = Antioxidant activity assessed as superoxide radical scavenging activity measured every 30 secs for 6 mins in presence of superoxide generator pyrogallol; type: functional; how it was run: as §1
[3] = Antioxidant activity assessed as DPPH radical scavenging activity incubated for 30 mins in dark; type: functional; how it was run: as §1
[4] = Antioxidant activity assessed as hydroxyl radical scavenging activity measured 10 mins after H2O2 addition by pyronin B dye based assay; type: functional; how it was run: as §1
Mus musculus [5] = test: Antiinflammatory activity in Kunming mouse CFA-induced arthritis model assessed as PGE2 level in serum at 25 mg/kg/day, po for 1 week administered on day 8 post CFA induction by ELISA (reference value: 207 +/- 2.1 ng/L); type: functional
Mus musculus [6] = test: Antioxidant activity in Kunming mouse CFA-induced arthritis model assessed as superoxide dismutase activity in serum at 100 mg/kg/day, po for 1 week administered on day 8 post CFA induction by ELISA (reference value: 66.7 +/- 0.9 U/ml); type: functional
Mus musculus [7] = test: Antioxidant activity in Kunming mouse CFA-induced arthritis model assessed as malondialdehyde level in serum at 25 mg/kg/day, po for 1 week administered on day 8 post CFA induction by ELISA (reference value: 15.5 +/- 1.1 nmol/ml); type: functional
Mus musculus [8] = test: Antioxidant activity in Kunming mouse CFA-induced arthritis model assessed as total antioxidant capacity in serum at 25 mg/kg/day, po for 1 week administered on day 8 post CFA induction by ELISA (reference value: 2.9 +/- 0.5 U/ml); type: functional
Mus musculus [9] = test: Antiinflammatory activity in Kunming mouse CFA-induced arthritis model assessed as COX-2 level in serum at 25 mg/kg/day, po for 1 week administered on day 8 post CFA induction by ELISA (reference value: 85.3 +/- 0.1 ng/L); type: functional
Mus musculus [10] = test: Antiinflammatory activity in Kunming mouse CFA-induced arthritis model assessed as inhibition of paw swelling at 25 mg/kg/day, po for 1 week administered on day 8 post CFA induction measured every 2 days during compound dosing; type: functional, organism-based
How it was run: (§2)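 Dosing began seven days after the model was established, at 100 mg·kg⁻¹·d⁻¹ (high) or 25 mg·kg⁻¹·d⁻¹ (low). Inhibition of paw swelling was expressed in %, with celecoxib as reference group.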

Mus musculus [11] = test: Antiinflammatory activity in Kunming mouse CFA-induced arthritis model assessed as PGE2 level in serum at 100 mg/kg/day, po for 1 week administered on day 8 post CFA induction by ELISA (reference value: 207 +/- 2.1 ng/L); type: functional
Mus musculus [12] = test: Antioxidant activity in Kunming mouse CFA-induced arthritis model assessed as malondialdehyde level in serum at 100 mg/kg/day, po for 1 week administered on day 8 post CFA induction by ELISA (reference value: 15.5 +/- 1.1 nmol/ml); type: functional
Mus musculus [13] = test: Antioxidant activity in Kunming mouse CFA-induced arthritis model assessed as superoxide dismutase activity in serum at 25 mg/kg/day, po for 1 week administered on day 8 post CFA induction by ELISA (reference value: 66.7 +/- 0.9 U/ml); type: functional
Mus musculus [14] = test: Antiinflammatory activity in Kunming mouse CFA-induced arthritis model assessed as inhibition of paw swelling at 100 mg/kg/day, po for 1 week administered on day 8 post CFA induction measured every 2 days during compound dosing; type: functional; how it was run: as §2
Mus musculus [15] = test: Antiinflammatory activity in Kunming mouse CFA-induced arthritis model assessed as COX-2 level in serum at 100 mg/kg/day, po for 1 week administered on day 8 post CFA induction by ELISA (reference value: 85.3 +/- 0.1 ng/L); type: functional
Mus musculus [16] = test: Antioxidant activity in Kunming mouse CFA-induced arthritis model assessed as total antioxidant capacity in serum at 100 mg/kg/day, po for 1 week administered on day 8 post CFA induction by ELISA (reference value: 2.9 +/- 0.5 U/ml); type: functional
Mus musculus [17] = test: Antioxidant activity in Kunming mouse CFA-induced arthritis model assessed as total antioxidant capacity in serum at 30 mg/kg/day, po for 1 week administered on day 8 post CFA induction by ELISA (reference value: 2.9 +/- 0.5 U/ml); type: functional
Mus musculus [18] = test: Antiinflammatory activity in Kunming mouse CFA-induced arthritis model assessed as PGE2 level in serum at 30 mg/kg/day, po for 1 week administered on day 8 post CFA induction by ELISA (reference value: 207 +/- 2.1 ng/L); type: functional
Mus musculus [19] = test: Antiinflammatory activity in Kunming mouse CFA-induced arthritis model assessed as inhibition of paw swelling at 30 mg/kg/day, po for 1 week administered on day 8 post CFA induction measured every 2 days during compound dosing; type: functional, organism-based
Mus musculus [20] = test: Antiinflammatory activity in Kunming mouse CFA-induced arthritis model assessed as COX-2 level in serum at 30 mg/kg/day, po for 1 week administered on day 8 post CFA induction by ELISA (reference value: 85.3 +/- 0.1 ng/L); type: functional
Mus musculus [21] = test: Antioxidant activity in Kunming mouse CFA-induced arthritis model assessed as superoxide dismutase activity in serum at 30 mg/kg/day, po for 1 week administered on day 8 post CFA induction by ELISA (reference value: 66.7 +/- 0.9 U/ml); type: functional
Mus musculus [22] = test: Antioxidant activity in Kunming mouse CFA-induced arthritis model assessed as malondialdehyde level in serum at 30 mg/kg/day, po for 1 week administered on day 8 post CFA induction by ELISA (reference value: 15.5 +/- 1.1 nmol/ml); type: functional
[23] = Solubility of the compound in water; type: physicochemical; conditions: buffer
Mus musculus [24] = test: Antiinflammatory activity in Kunming mouse CFA-induced arthritis model assessed as inhibition of paw swelling at 100 mg/kg/day, po for 1 week administered on day 8 post CFA induction measured after day 3 during compound dosing; type: functional, organism-based; how it was run: as §2

SMILES	pIC50 [1]	pIC50 [2]	pIC50 [3]	pIC50 [4]	also measured
CCCCCCCCOc1cc(OC)ccc1C(C)=O	1.42	1.67	1.40	1.16	–
CCCCCCCCCCCCCCOc1cc(OC)c(Br)cc1C(C)=O	2.06	2.17	1.79	1.88	–
CCCCCCCCOc1cc(OC)c(Br)cc1C(C)=O	1.49	1.51	1.41	1.42	–
CCCCOc1cc(OC)c(Br)cc1C(C)=O	1.47	1.42	1.37	1.24	–
CCCCCCOc1cc(OC)ccc1C(C)=O	1.38	1.74	1.37	1.07	–
CCCCOc1cc(OC)ccc1C(C)=O	1.44	1.81	1.36	1.24	–
Cc1c(C)c2c(c(C)c1O)CCC(C)(C(=O)O)O2 (centres undefined) [TROLOX]	3.52	3.22	3.70	3.70	–
CCCCCCOc1cc(OC)c(Br)cc1C(C)=O	1.45	1.47	1.37	1.27	–
CCCCCCCCCCCCCCCCOc1cc(OC)c(Br)cc1C(C)=O	2.34	2.74	2.19	4.00	Activity (Mus musculus [5]): 189.3 ng/L; Activity (Mus musculus [6]): 76.2 U/ml; Activity (Mus musculus [7]): 7.5 nmol/mL; Activity (Mus musculus [8]): 6.5 U/ml; Activity (Mus musculus [9]): 63.9 ng/L; inhibition (Mus musculus [10]): Active; Activity (Mus musculus [11]): 150.1 ng/L; Activity (Mus musculus [12]): 5.8 nmol/mL; Activity (Mus musculus [13]): 73.9 U/ml; inhibition in vivo at 100 mg/kg/day (Mus musculus [14]): 45%; Activity (Mus musculus [15]): 64.7 ng/L; Activity (Mus musculus [16]): 11.6 U/ml
CCCCCCCCCCOc1cc(OC)ccc1C(C)=O	1.38	1.58	1.40	1.24	–
Cc1ccc(-c2cc(C(F)(F)F)nn2-c2ccc(S(N)(=O)=O)cc2)cc1 [CELECOXIB]	–	–	–	–	Activity (Mus musculus [17]): 6.3 U/ml; Activity (Mus musculus [18]): 135.3 ng/L; inhibition (Mus musculus [19]): Active; Activity (Mus musculus [20]): 61.6 ng/L; Activity (Mus musculus [21]): 78 U/ml; Activity (Mus musculus [22]): 7.3 nmol/mL
COc1ccc(C(C)=O)c(O)c1 [PAEONOL]	1.80	2.24	1.37	3.70	Activity (Mus musculus [5]): 155.5 ng/L; Activity (Mus musculus [6]): 68.1 U/ml; Activity (Mus musculus [7]): 8.9 nmol/mL; Activity (Mus musculus [8]): 4.6 U/ml; Activity (Mus musculus [9]): 66.2 ng/L; inhibition (Mus musculus [10]): Active; Activity (Mus musculus [11]): 137.1 ng/L; solubility [23]: Soluble; Activity (Mus musculus [12]): 7.9 nmol/mL; Activity (Mus musculus [13]): 62.5 U/ml; inhibition (Mus musculus [14]): Active; Activity (Mus musculus [15]): 61.1 ng/L; Activity (Mus musculus [16]): 4.1 U/ml
CCCCCCCCCCCCCCCCOc1cc(OC)ccc1C(C)=O	1.44	1.40	1.40	1.21	Activity (Mus musculus [5]): 182.2 ng/L; Activity (Mus musculus [6]): 80.7 U/ml; Activity (Mus musculus [7]): 9.7 nmol/mL; Activity (Mus musculus [8]): 11.1 U/ml; Activity (Mus musculus [9]): 65.2 ng/L; inhibition (Mus musculus [10]): Active; Activity (Mus musculus [11]): 159.4 ng/L; inhibition (Mus musculus [24]): Active; Activity (Mus musculus [12]): 8.8 nmol/mL; Activity (Mus musculus [13]): 72.1 U/ml; inhibition in vivo at 100 mg/kg/day (Mus musculus [14]): 65%; Activity (Mus musculus [15]): 64.4 ng/L; Activity (Mus musculus [16]): 16.9 U/ml
COc1cc(O)c(C(C)=O)cc1Br	1.50	1.81	1.38	2.52	Activity (Mus musculus [5]): 179.5 ng/L; Activity (Mus musculus [6]): 78.1 U/ml; Activity (Mus musculus [7]): 9.9 nmol/mL; Activity (Mus musculus [8]): 3.8 U/ml; Activity (Mus musculus [9]): 65.4 ng/L; inhibition (Mus musculus [10]): Active; Activity (Mus musculus [11]): 142.3 ng/L; Activity (Mus musculus [12]): 6.4 nmol/mL; Activity (Mus musculus [13]): 76.3 U/ml; inhibition (Mus musculus [14]): Active; Activity (Mus musculus [15]): 57.6 ng/L; Activity (Mus musculus [16]): 6 U/ml
CCCCCCCCCCCCCCOc1cc(OC)ccc1C(C)=O	1.42	1.44	1.36	1.24	–
CCCCCCCCCCCCOc1cc(OC)c(Br)cc1C(C)=O	1.49	1.97	1.53	1.64	–
CCCCCCCCCCOc1cc(OC)c(Br)cc1C(C)=O	1.46	1.82	1.45	1.53	–
CCOc1cc(OC)ccc1C(C)=O	1.42	2.18	1.40	1.45	solubility [23]: Soluble
CCCCCCCCCCCCOc1cc(OC)ccc1C(C)=O	1.39	1.55	1.43	1.18	–
CCOc1cc(OC)c(Br)cc1C(C)=O	1.44	1.42	1.33	1.24	solubility [23]: Soluble
